Results on 4 molecules are retold here after publication PMC3220788 (The Journal of steroid biochemistry and molecular biology, 2011).

Where two headings read alike, the source gives them in different places.

In assay [1] the test system is ERα. In words: PI3K activation. The note with it: COS7 ERα-GFP. It is filed as cell-based.
For another assay, the system named is COS7 cells. In words: PI3K activation. In kind it is cell-based. The note with it: 10 µM, COS7 lacking ERα, ERβ and GPER. A digest of the protocol: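 COS7 cells carry no endogenous ERα, ERβ or GPER. They are transfected with PH-mRFP1 alone (¼ the recommended amount, Lipofectamine2000), grown on coverslips and serum-starved 24 h in phenol red-free RPMI. Cells are stimulated with compounds at 10 µM, fixed in 2% PFA, and scored by confocal microscopy for nuclear translocation of the PIP3 reporter.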

The test system of assay [2] is ERβ. The note with it: high concentrations (≥10 µM); cited from earlier work.
Assay [3] deals with ERβ. In kind it is binding. Put shortly:
(§1)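 COS7 cells are transiently transfected (Lipofectamine2000) with ERα-GFP or ERβ-GFP and serum-starved 24 h. About 5×10⁴ cells are incubated 20 min with test compound, then an equal volume of 20 nM E2-Alexa633 in saponin permeabilization buffer is added. After 10 min at RT, cells are washed in PBS/2% BSA and read by high-throughput flow cytometry.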

Another assay deals with ERα or ERβ. The note with it: ERα- or ERβ-expressing cells; cited from earlier work.
Assay [4] concerns ERα. It is filed as binding. Put shortly:
as §1

The target in a further assay is ERα/β (Homo sapiens, UniProt P03372). The assay can be described thus: ERE-GFP reporter activation/inhibition assay in MCF-7 cells. It is filed as cell-based. The note with it: for inhibition of E2-induced ERE response: 1 nM E2.
ERα/β, sequence (P03372 whole entry): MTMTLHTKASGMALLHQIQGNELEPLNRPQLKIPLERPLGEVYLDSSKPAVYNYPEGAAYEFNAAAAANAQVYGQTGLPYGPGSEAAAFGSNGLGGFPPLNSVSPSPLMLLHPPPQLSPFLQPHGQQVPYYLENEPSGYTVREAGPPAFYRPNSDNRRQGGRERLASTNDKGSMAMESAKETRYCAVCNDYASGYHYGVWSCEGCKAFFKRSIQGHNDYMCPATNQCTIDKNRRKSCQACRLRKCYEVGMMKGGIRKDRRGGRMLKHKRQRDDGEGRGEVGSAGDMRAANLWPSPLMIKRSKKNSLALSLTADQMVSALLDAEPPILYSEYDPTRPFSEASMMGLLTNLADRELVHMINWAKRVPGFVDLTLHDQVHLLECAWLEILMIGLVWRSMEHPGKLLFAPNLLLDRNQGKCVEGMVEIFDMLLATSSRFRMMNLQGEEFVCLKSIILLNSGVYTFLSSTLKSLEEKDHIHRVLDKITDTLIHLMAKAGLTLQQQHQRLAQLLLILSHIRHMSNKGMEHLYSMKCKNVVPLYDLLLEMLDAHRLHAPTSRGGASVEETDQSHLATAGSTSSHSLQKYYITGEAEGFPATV
The subject of assay [5] is ERα. The note with it: cited from earlier work.
The target in assay [6] is T1, GPER (Homo sapiens, UniProt Q99527). In words: PI3K activation. In kind it is cell-based. The note with it: COS7 GPER-GFP, 1 µM G36 preincubated 20 min. Put shortly: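 COS7 cells are cotransfected (Lipofectamine2000) with GPER-GFP and PH-mRFP1, the latter at ¼ the recommended amount. […] Cells are fixed in 2% PFA and imaged by confocal microscopy for PH-mRFP1 nuclear translocation as the PI3K read-out.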
T1 sequence (Q99527 whole entry, species assumed): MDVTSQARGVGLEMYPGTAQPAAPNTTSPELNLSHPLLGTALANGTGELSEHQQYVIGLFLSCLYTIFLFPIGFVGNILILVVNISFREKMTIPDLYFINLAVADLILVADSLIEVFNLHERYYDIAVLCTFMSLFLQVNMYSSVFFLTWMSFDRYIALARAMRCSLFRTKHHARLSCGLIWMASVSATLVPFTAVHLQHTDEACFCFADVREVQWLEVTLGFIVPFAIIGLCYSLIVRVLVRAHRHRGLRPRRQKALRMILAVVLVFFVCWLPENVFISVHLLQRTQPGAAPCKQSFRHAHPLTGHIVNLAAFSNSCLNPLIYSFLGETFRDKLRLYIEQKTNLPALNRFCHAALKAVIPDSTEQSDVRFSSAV

Assay [7] addresses T1, GPER. The assay can be described thus: Intracellular calcium mobilization in SKBr3 cells. In kind it is cell-based. Put shortly: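 SKBr3 cells are loaded with 3 µM indo1-AM and 0.05% pluronic acid in HBSS for 1 h at RT, washed, and assayed at 2×10⁶ cells/mL. Calcium is read ratiometrically (ex 340 nm, em 400/490 nm) at 37°C with stirring. […] Responses are normalized to agonist plus DMSO vehicle, and IC50 is taken from the dose-response curve.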

For assay [8], the target named is T1, GPER. In words: ERK activation. In kind it is cell-based.
For the next assay, the system named is uterine epithelia. In words: Mouse uterine estrogenicity assay. The note with it: s.c., 18 hr. It is filed as in vivo.
Assay [9] concerns endogenous purinergic receptors. The assay can be described thus: Calcium mobilization by ATP in SKBr3 cells. It is filed as cell-based. The note with it: 10 µM G36, SKBr3. A digest of the protocol: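 SKBr3 cells are loaded with 3 µM indo1-AM and 0.05% pluronic acid in HBSS for 1 h at RT, washed, and assayed at 2×10⁶ cells/mL. Calcium is read ratiometrically (ex 340/em 400/490 nm) at 37°C in a stirred spectrofluorometer. Cells are pretreated with 10 µM test compound, then given 1 µM ATP to engage endogenous purinergic receptors.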
A general note: Calcium flux is commonly read through the fluorescence of an indicator in the cells.

[10] abbreviates: entire range of concentrations tested.

Consider `C[C@]12CC[C@@H]3c4ccc(O)cc4CC[C@H]3[C@@H]1CC[C@@H]2O` [E2, 17β-estradiol, reference compound], for which the entries for the “activation of PI3K (nuclear translocation of PH-RFP)” value (“activation of PI3K” below) in the assay on ERα [1] and with COS7 cells were “activate PI3K” and “no activation of PI3K”, respectively.

`Brc1cc2c(cc1[C@@H]1Nc3ccccc3[C@@H]3C=CC[C@@H]31)OCO2` [G15]: the “binding to ERβ” value in the assay with ERβ [2] is “weak binding”. In addition, in the assay with ERβ [3] (highest concentration, 10 µM), the “binding to ERβ (competition of E2-Alexa633)” value is “weak but significant binding”. Also, in the assay on ERα or ERβ, the “rapid signaling events via MAPK or PI3K pathways” value is given as “does not mediate rapid signaling events”. Moreover, the “binding to ERα (competition of E2-Alexa633)” value in the assay with ERα [4] (highest concentration, 10 µM) is on record as “weak but significant binding”. Moreover, the “inhibition of E2-induced ERE response” value at ERα/β (1 µM compound) is reported as “no significant effect”; against ERα/β (10 µM compound) it was ~ 30%. Moreover, the “ERE reporter activity compared to maximal E2 response” value on ERα/β (1 µM, Fig. 5) is ~ 15%. For the same molecule, the “inhibitory effects on estrogen-induced transcription” value on ERα/β (E2 at 10 nM (data not shown)) is reported as “absent”. The ERE activation on ERα/β (concentrations 1–10 µM, Fig. 2) is reported as 15–20%. Also, the “activation of the ERE reporter (of E2 response)” value at ERα/β (high doses (≥1 µM), 24 h, MCF-7 ERE-GFP) is on record as not above 20%. Also, the “binding to ERα” value in the assay with ERα [5] (high concentrations (≥10 µM)) is reported as “weak binding”.

Usually IC50 stands for the concentration at which inhibition is half-maximal. Usually inhibition stands for the share of the control response that was lost under treatment. `CC(C)c1ccc2c(c1)C1C=CCC1C(c1cc3c(cc1Br)OCO3)N2` (stereo not drawn) [G36, 4-(6-Bromo-benzo[1,3]dioxol-5-yl)-8-isopropyl-3a,4,5,9b-tetrahydro-3H-cyclopenta[c]quinoline]: the “binding to ERβ (competition of E2-Alexa633)” value in the assay with ERβ [3] (setting [10]) is “lacking detectable binding activity”. The “inhibition of E2-mediated PI3K activation” value with ERα [1] (1 µM G36 preincubated 20 min) is listed as “did not inhibit”. Also, the “inhibition of E2-induced PI3K activation” value on GPER [6] is “effectively inhibited”. The “binding to ERα (competition of E2-Alexa633)” value in the assay on ERα [4] (setting [10]) was “lacking detectable binding activity”. The “effect on basal calcium level in cells” value on GPER [7] (10 µM G36 alone, SKBr3) is listed as “did not alter”. Besides, the IC50 is 112 nM on GPER [7] (IC50, inhibition of E2-mediated calcium mobilization, SKBr3, E2 200 nM) and 165 nM on GPER [7] (IC50, inhibition of G-1-mediated calcium mobilization, SKBr3, G-1 200 nM). Moreover, at GPER [8] (SKBr3, E2 10 nM, 1 µM antagonist pre-incubated 15 min), the “effect on E2-induced ERK activation” value was “significant decrease”. The “effect on EGF-induced ERK activation” value on GPER [8] (SKBr3, EGF 10 ng/mL, 1 µM antagonist) is on record as “unchanged”. Besides, the “effect on G-1-induced ERK activation” value at GPER [8] (SKBr3, G-1 10 nM, 1 µM antagonist pre-incubated 15 min) is given as “significant decrease”. For the same molecule, the inhibition at 10 µM at ERα/β (MCF7, read-out: inhibition of E2-induced ERE response) was less than 5%. Moreover, at ERα/β (concentrations up to 1 µM), the ERE response elicited result is recorded as “no significant ERE response”. The “antagonism of E2-mediated ERE response” value on ERα/β (concentrations up to 10 µM) is on record as “no ability to antagonize”. The “effect on proliferation compared to E2 treatment” value with uterine epithelia (G36 50 ug/kg with E2 10 ug/kg) is on record as “significant decrease in proliferation”. Moreover, the “effect on proliferative response to G-1” value with uterine epithelia (G36 50 ug/kg with G-1 10 ug/kg) was “completely abrogated”. In addition, in the assay on uterine epithelia (ovariectomized C57Bl6 mice, E2 10 ug/kg, G-1 10 ug/kg, G36 50 ug/kg), the “uterine epithelial proliferation (Ki-67 positivity), compound alone” value is listed as “no effect”. Besides, in the assay with COS7 cells, the “activation of PI3K” value is given as “no activation of PI3K”. In addition, in [9], the “inhibition of calcium mobilization by 1 µM ATP” value is “no inhibition”.

For `CC(=O)c1ccc2c(c1)C1C=CCC1C(c1cc3c(cc1Br)OCO3)N2` (stereo not drawn) [G-1], in the assay with COS7 cells, the “activation of PI3K” value is given as “no activation of PI3K”. In addition, in the assay with ERα [5] (10 µM), the ER binding competition entry was “unable to detect significant competition”.
